# Results as given in ChEMBL document CHEMBL1122557, “Antiallergic agents. 3. N-(1H-tetrazol-5-yl)-2-pyridinecarboxamides” (1984).
# Active and inactive are the calls of the source. The rule behind the calls is not given here.
# Columns and labels:
# [1] = test system: Rattus norvegicus; assay: Inhibition of passive cutaneous anaphylaxis following 10 mg/kg p.o. administration.; format: functional; conditions: route oral
# Method in brief: (§1)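 Rat passive cutaneous anaphylaxis model, with test agents given by the oral route.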
# [2] = test system: Rattus norvegicus; assay: Inhibition of passive cutaneous anaphylaxis following 3 mg/kg p.o. administration.; format: functional; conditions: route oral; method in brief: as §1
# [3] = test system: Rattus norvegicus; assay: Inhibition of passive cutaneous anaphylaxis following 30 mg/kg p.o. administration.; format: functional; conditions: route oral; method in brief: as §1
# [4] = test system: Rattus norvegicus; assay: Inhibition of passive cutaneous anaphylaxis following 1 mg/kg p.o. administration.; format: functional; conditions: route oral; method in brief: as §1
# [5] = test system: Rattus norvegicus; assay: Inhibition of passive cutaneous anaphylaxis following 3 mg/kg p.o. (5 min pretreatment) administration.; format: functional; conditions: route oral; method in brief: as §1
# [6] = test system: Rattus norvegicus; assay: Inhibition of passive cutaneous anaphylaxis following 10 mg/kg p.o. administration; Inactive.; format: functional, organism-based; set-up: dose 10 mg/kg; conditions: at 10 mg/kg; method in brief: as §1
SMILES,inhibition in vivo at 10 mg/kg [1] [%],inhibition in vivo at 3 mg/kg [2] [%],also measured
CSc1ccc(C(=O)Nc2nn[nH]n2)nc1,29,,
O=C(Nc1nn[nH]n1)c1cccnc1,3,4,inhibition in vivo at 30 mg/kg [3]: 18%
Cc1ccc(C)c(C(=O)Nc2nn[nH]n2)n1,,65,inhibition in vivo at 1 mg/kg [4]: 37%; inhibition in vivo at 3 mg/kg [5]: 72%
O=C(Nc1nn[nH]n1)c1cccc(/C=C/c2ccccc2)n1,,73,inhibition in vivo at 1 mg/kg [4]: 53%; inhibition in vivo at 3 mg/kg [5]: 75%
O=C(Nc1nn[nH]n1)c1cccc(Br)n1,48,38,
Cc1cc(Cl)cc(C(=O)Nc2nn[nH]n2)n1,100,,inhibition in vivo at 1 mg/kg [4]: 66%; inhibition in vivo at 3 mg/kg [5]: 85%
O=C(Nc1nn[nH]n1)c1ccncc1,,,inhibition in vivo at 30 mg/kg [3]: 57%
O=C(O)c1cccc(/C=C/c2ccccc2)n1,,,inhibition [6]: inactive
O=C(Nc1nn[nH]n1)c1cccc(Cl)n1,13,18,
CCOC(=O)C(=O)Nc1cccc(/C=C/c2ccccc2)n1,,,inhibition [6]: inactive
O=C(Nc1nn[nH]n1)c1cc(Br)ccn1,100,34,inhibition in vivo at 1 mg/kg [4]: 9%
CCCCOc1cccc(C(=O)Nc2nn[nH]n2)n1,8,18,
Cc1cccnc1C(=O)Nc1nn[nH]n1,69,,
Cc1ccc(C(=O)Nc2nn[nH]n2)nc1,42,,
COc1ccnc(C(=O)Nc2nn[nH]n2)c1,88,,
O=C(Nc1nn[nH]n1)c1ccccn1,35,29,inhibition in vivo at 1 mg/kg [4]: 0%; inhibition in vivo at 30 mg/kg [3]: 100%
O=C(Nc1nn[nH]n1)c1ncccc1Cl,22,,
Cc1ccnc(C(=O)Nc2nn[nH]n2)c1,,42,inhibition in vivo at 1 mg/kg [4]: 28%; inhibition in vivo at 3 mg/kg [5]: 51%
CCCCc1cccc(C(=O)Nc2nn[nH]n2)n1,18,,

SMILES,inhibition in vivo at 10 mg/kg [1] [%],inhibition in vivo at 3 mg/kg [2] [%],also measured
O=C(Nc1nn[nH]n1)c1cccc(Oc2ccccc2)n1,0,,
Cc1cc(C)nc(C(=O)Nc2nn[nH]n2)c1,,44,inhibition in vivo at 3 mg/kg [5]: 37%
CCCc1cccc(C(=O)Nc2nn[nH]n2)n1,38,,
Cc1ccc(C(=O)Nc2nn[nH]n2)nc1C,42,,
O=C(Nc1nn[nH]n1)c1cc([N+](=O)[O-])ccn1,38,,
Cc1cc([N+](=O)[O-])cc(C(=O)Nc2nn[nH]n2)n1,6,,
CCc1ccnc(C(=O)Nc2nn[nH]n2)c1,,29,inhibition in vivo at 1 mg/kg [4]: 32%; inhibition in vivo at 3 mg/kg [5]: 54%
CCCCc1ccnc(C(=O)Nc2nn[nH]n2)c1,54,33,
CNc1ccc(-c2cc(C)cc(C(=O)Nc3nn[nH]n3)n2)cc1,,89,
O=C(Nc1nn[nH]n1)c1cccc(CCc2ccccc2)n1,45,,
COc1cccc(C(=O)Nc2nn[nH]n2)n1,58,36,
C(=C\c1cccc(-c2nn[nH]n2)n1)/c1ccccc1,,,inhibition [6]: inactive
Cc1cccc(C(=O)Nc2nn[nH]n2)n1,,46,inhibition in vivo at 1 mg/kg [4]: 40%; inhibition in vivo at 3 mg/kg [5]: 73%
O=C(Nc1nn[nH]n1)c1cc(Cl)ccn1,100,72,inhibition in vivo at 1 mg/kg [4]: 38%; inhibition in vivo at 3 mg/kg [5]: 71%
O=C(O)C(=O)Nc1cccc(/C=C/c2ccccc2)n1,,,inhibition [6]: inactive
COc1cc(C)nc(C(=O)Nc2nn[nH]n2)c1,20,,
CC(C)c1ccnc(C(=O)Nc2nn[nH]n2)c1,,34,inhibition in vivo at 1 mg/kg [4]: 36%
COc1cccnc1C(=O)Nc1nn[nH]n1,0,,
